Results published in ChEMBL document CHEMBL4316593 (Eur J Med Chem, 2019).
Activity calls are given as the source filed them. The calls are words filed in the database; no cut-off is given here.

How the values were obtained:
U-87 MG [1] = test: Induction of DNA damage in human U87 cells assessed as change in RPS27L gene expression at cytotoxic IC50 measured after 48 hrs […] relative to control; type: functional, U-87MG ATCC
Summary of the method: (§1)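 U87 expression profiling. Cells incubated 48hrs at 37°C, 5% CO₂ with the IC₅₀ concentration, alongside a cisplatin and an untreated control, in triplicate. RNA was isolated by one common protocol and profiled. DEGs were called with DESeq2 (q < 0.05, fold change > 1.5) and expressed as fold change versus untreated.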

[2] = Inhibition of RTK/PI3K/AKT/mTOR signaling in human U87 cells assessed as up regulation of USH1 protein network component harmonin gene expression at cytotoxic IC50 measured after 48 hrs relative to control; type: cell-based; details: U-87MG ATCC
LN-229 [3] = test: Induction of oxidative stress in human LN229 cells assessed as increase in redox level at cytotoxic IC50 measured after 5 hrs by H2DCFDA dye based fluorescence assay relative to control; type: functional, cell-based
Summary of the method: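 Cells grown overnight, exposed to IC50 for 5 hrs at 37°C with negative, positive (H2O2) and blank controls, plus solvent baseline. Pelleted, loaded with 2 µM H2DCFDA for 30 min at 37°C, washed, resuspended in warm medium, 20 min at room temperature. Fluorescence read at ex 485/em 535 nm.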

U-87 MG [4] = test: Cytotoxicity against human U87 cells assessed as reduction in cell proliferation measured after 48 hrs by trypan blue dye-based cell counting analysis
[5] = Inhibition of RTK/PI3K/AKT/mTOR signaling in human U87 cells assessed as down regulation of LAMA2 gene expression at cytotoxic IC50 measured after 48 hrs relative to control; type: cell-based; details: U-87MG ATCC
Summary of the method: (§2)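 U87 cells grown in MEM with 10% FBS at 37°C, 5% CO2. Cells exposed to IC50 of test compound for 48 hrs, alongside untreated and cisplatin controls, each condition in triplicate. RNA isolated and profiled; differential expression called with DESeq2 (q-value < 0.05, fold change > 1.5), fold change versus untreated.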

[6] = Inhibition of RTK/PI3K/AKT/mTOR signaling in human U87 cells assessed as up regulation of ras homolog family member Q gene expression at cytotoxic IC50 measured after 48 hrs relative to control; type: cell-based; details: U-87MG ATCC
[7] = Inhibition of RTK/PI3K/AKT/mTOR signaling in human U87 cells assessed as up regulation of tribbles pseudokinase 2 gene expression at cytotoxic IC50 measured after 48 hrs relative to control; type: cell-based; details: U-87MG ATCC
[8] = Inhibition of RTK/PI3K/AKT/mTOR signaling in human U87 cells assessed as down regulation of PTGES3 gene expression at cytotoxic IC50 measured after 48 hrs relative to control; type: cell-based; details: U-87MG ATCC
Summary of the method: (§3)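 Cells were exposed for 48hrs at 37°C in humidified 5% CO₂ to the compound at its previously determined IC₅₀, with Cisplatin at its IC₅₀ and an untreated negative control alongside. Each condition was run in triplicate. RNA was isolated from all samples by the same protocol. Genes were called differentially expressed by DESeq2 at q-value < 0.05 and fold change > 1.5.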

U-87 MG [9] = test: Induction of DNA damage in human U87 cells assessed as change in BRIP1 gene expression at cytotoxic IC50 measured after 48 hrs […] relative to control; type: functional, U-87MG ATCC; summary of the method: as §1
U-87 MG [10] = test: Cell cycle arrest in human U87 cells assessed as change in PKMYT1 gene expression at cytotoxic IC50 measured after 48 hrs […] relative to control; type: functional, U-87MG ATCC; summary of the method: as §1
U-87 MG [11] = test: Induction of apoptosis in human U87 cells assessed as change in MAPK8 gene expression at cytotoxic IC50 measured after 48 hrs […] relative to control; type: functional, U-87MG ATCC; summary of the method: as §2
U-87 MG [12] = test: Cell cycle arrest in human U87 cells assessed as accumulation at G1 phase at cytotoxic IC50 measured after 48 hrs by propidium iodide staining based fluorescence cell imaging analysis (reference value: 39.7%); type: functional, U-87MG ATCC
Summary of the method: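 Cell cycle by PI staining. Cells seeded at 1×10^6 and grown overnight at 37°C, 5% CO₂, then exposed for 48hrs at their IC₅₀ concentration, with DMSO and cisplatin controls. Cells were trypsinized, washed in cold PBS and fixed in 70% ethanol at 4°C for 30 min. They were stained with PI in Triton X-100/RNase for 15 min at 37°C and imaged by fluorescence microscopy. Reported as mean ± S.E.M of triplicates.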

[13] = Inhibition of RTK/PI3K/AKT/mTOR signaling in human U87 cells assessed as up regulation of zinc finger protein 217 gene expression at cytotoxic IC50 measured after 48 hrs relative to control; type: cell-based; details: U-87MG ATCC
[14] = Inhibition of RTK/PI3K/AKT/mTOR signaling in human U87 cells assessed as down regulation of CHST3 gene expression at cytotoxic IC50 measured after 48 hrs relative to control; type: cell-based; details: U-87MG ATCC; summary of the method: as §2
LN-229 [15] = test: Cytotoxicity against human LN229 cells assessed as reduction in cell proliferation up to 200 uM by trypan blue dye-based cell counting analysis; type: functional; details: TDE = time-dependent effect
[16] = Inhibition of RTK/PI3K/AKT/mTOR signaling in human U87 cells assessed as down regulation of ZYG11B gene expression at cytotoxic IC50 measured after 48 hrs relative to control; type: cell-based; details: U-87MG ATCC; summary of the method: as §3
[17] = Inhibition of RTK/PI3K/AKT/mTOR signaling in human U87 cells assessed as up regulation of FAM131C gene expression at cytotoxic IC50 measured after 48 hrs relative to control; type: cell-based; details: U-87MG ATCC; summary of the method: as §3
[18] = Inhibition of RTK/PI3K/AKT/mTOR signaling in human U87 cells assessed as down regulation of DTL gene expression at cytotoxic IC50 measured after 48 hrs relative to control; type: cell-based; details: U-87MG ATCC; summary of the method: as §2
U-87 MG [19] = test: Induction of apoptosis in human U87 cells assessed as change in GADD45A gene expression at cytotoxic IC50 measured after 48 hrs […] relative to control; type: functional, U-87MG ATCC; summary of the method: as §2
U-87 MG [20] = test: Induction of DNA damage in human U87 cells assessed as change in TAOK3 gene expression at cytotoxic IC50 measured after 48 hrs […] relative to control; type: functional, U-87MG ATCC; summary of the method: as §2
[21] = Inhibition of RTK/PI3K/AKT/mTOR signaling in human U87 cells assessed as up regulation of CAPN1 gene expression at cytotoxic IC50 measured after 48 hrs relative to control; type: cell-based; details: U-87MG ATCC; summary of the method: as §3
U-87 MG [22] = test: Induction of apoptosis in human U87 cells assessed as change in ACTG1 gene expression at cytotoxic IC50 measured after 48 hrs […] relative to control; type: functional, U-87MG ATCC; summary of the method: as §2
U-87 MG [23] = test: Cytotoxicity against human U87 cells assessed as reduction in cell proliferation at 100 uM measured after 48 hrs by trypan blue dye-based cell counting analysis; type: functional; details: U-87MG ATCC
Summary of the method: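 Trypan blue viability assay. U87 (MEM, 10% FBS) or LN229 (DMEM, 5% FBS) cells were treated for 48hrs. Screening used 100 μM; the dose-response used 100, 75, 50, 25 and 10 μM. Cells were pelleted at 1200 rpm and live/dead cells counted by automated counter. Mortality % was taken relative to the DMSO control, and IC₅₀ derived from the dose-response curve. Cisplatin served as positive control.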

U-87 MG [24] = test: Induction of DNA damage in human U87 cells assessed as change in BAX gene expression at cytotoxic IC50 measured after 48 hrs […] relative to control; type: functional, U-87MG ATCC; summary of the method: as §1
U-87 MG [25] = test: Cell cycle arrest in human U87 cells assessed as change in CDK4 gene expression at cytotoxic IC50 measured after 48 hrs […] relative to control; type: functional, U-87MG ATCC; summary of the method: as §1

Question: With `CC(=O)C(=NNc1ccccc1C#N)C(C)=O` as the compound, how does the “fold change (FC)” value (U-87 MG [1]) read?
Answer: 2.121

Question: What about the log2FC [2] of the same compound?
Answer: 1.03

Question: What about the Activity (LN-229 [3]) of the same compound?
Answer: inactive

Question: And the IC50 (U-87 MG [4])?
Answer: 107 µM

Question: And the log2FC [5]?
Answer: -1.14

Question: And the log2FC [6]?
Answer: 0.702

Question: What about the log2FC [7] of the same compound?
Answer: 1.41

Question: And the log2FC [8]?
Answer: -0.422

Question: And the “fold change (FC)” value (U-87 MG [9])?
Answer: 2.317

Question: What about the “fold change (FC)” value (U-87 MG [10]) of the same compound?
Answer: 1.852

Question: And the log2FC (U-87 MG [11])?
Answer: -1.076

Question: And the Activity (U-87 MG [12])?
Answer: 47.7%

Question: And the log2FC [13]?
Answer: 1.37

Question: What about the log2FC [14] of the same compound?
Answer: -1.06

Question: What about the Activity (LN-229 [15]) of the same compound?
Answer: Tde

Question: What about the log2FC [16] of the same compound?
Answer: -0.823

Question: And the log2FC [17]?
Answer: 2.04

Question: What about the log2FC [18] of the same compound?
Answer: -1.56

Question: And the log2FC (U-87 MG [19])?
Answer: -0.9679

Question: What about the “fold change (FC)” value (U-87 MG [20]) of the same compound?
Answer: -1.929

Question: What about the log2FC [21] of the same compound?
Answer: 0.475

Question: And the log2FC (U-87 MG [22])?
Answer: -1.416

Question: What about the Activity (U-87 MG [23]) of the same compound?
Answer: Active

Question: And the “fold change (FC)” value (U-87 MG [24])?
Answer: 2.512

Question: And the “fold change (FC)” value (U-87 MG [25])?
Answer: 1.499
